Data on eight compounds can be found in ChEMBL document CHEMBL3091371, “Cytotoxic and antibacterial marfuraquinocins from the deep South China Sea-derived Streptomyces niveus SCSIO 3406” (J Nat Prod, 2013).

Structures are written as SMILES. Values after ≈ are worked out from the molar mass of the structure shown.

In assay [1] the test system is Staphylococcus epidermidis. Description: Antibacterial activity against methicillin-resistant Staphylococcus epidermidis clinical isolate shhs-E1 by broth microdilution method. The format is functional. The procedure, abridged: (§1)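 Broth microdilution; MIC read as the lowest concentration giving complete growth inhibition in microdilution wells by unaided eye. Clinical isolates from Shanghai Huashan Hospital. Ampicillin and kanamycin as antibacterial controls. Results in μg/mL.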
For orientation: Broth dilution looks for growth in wells or tubes with falling amounts of substance.

The test system of assay [2] is Staphylococcus aureus. The assay can be described thus: Antibacterial activity against methicillin-resistant Staphylococcus aureus clinical isolate shhs-A1 by broth microdilution method. The format is functional. The procedure, abridged: as §1
Assay [3] concerns Micrococcus luteus. Description: Antibacterial activity against Micrococcus luteus by broth microdilution method. The format is functional.
Assay [4] in a line: Antibacterial activity against Aeromonas hydrophila ATCC 7966 by broth microdilution method. It is filed as functional, Aeromonas hydrophila subsp. hydrophila ATCC 7966.
Assay [5] relates to Acinetobacter baumannii. The assay can be described thus: Antibacterial activity against Acinetobacter baumannii ATCC 19606 by broth microdilution method. The format is functional.
For assay [6], the system named is Staphylococcus aureus. The assay can be described thus: Antibacterial activity against Staphylococcus aureus ATCC 29213 by broth microdilution method. The format is functional.
In assay [7] the test system is Escherichia coli. The assay can be described thus: Antibacterial activity against Escherichia coli ATCC 25922 by broth microdilution method. The format is functional.
In assay [8] the test system is HepG2. Description: Cytotoxicity against human HepG2 cells after 72 hrs by SRB assay. The format is functional, cell-based. To be noted: HepG2, 72 h. The procedure, abridged: (§2)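 Human tumour lines are tested by sulforhodamine B (SRB) staining. Cisplatin (DDP) is the positive control. IC50 is reported in μM as mean ± deviation.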
Assay [9] deals with NCI-H460. The assay can be described thus: Cytotoxicity against human NCI-H460 cells after 72 hrs by SRB assay. The format is functional, cell-based. The settings on record: NCI-H460, 72 h. The procedure, abridged:
as §2

Assay [10] deals with MCF7. The assay can be described thus: Cytotoxicity against human MCF7 cells after 72 hrs by SRB assay. It is filed as functional, cell-based. To be noted: MCF7, 72 h. An outline of the steps:
as §2

Assay [11] concerns SF-268. Description: Cytotoxicity against human SF268 cells after 72 hrs by SRB assay. It is filed as functional, cell-based. The settings on record: SF-268, 72 h. The procedure, abridged: as §2

As a reminder, the MIC is the lowest concentration found to suppress growth. As usually defined, the IC50 is the concentration that inhibits the measured activity by half. In the case of `C=C1CCCC(C)(C)C1CC[C@@]1(C)c2c(O)cc3c(c2O[C@@H]1CO)C(=O)C=C(OC)C3=O` (some centres undefined), the MIC in assay [1] is 8 µg/mL (≈ 18.2 µM); in assay [2], over 128 µg/mL; in assay [3], over 128 µg/mL; in assay [4], 128 µg/mL (≈ 291 µM); in assay [5], over 128 µg/mL; in assay [6], 8 µg/mL (≈ 18.2 µM). This compound showed a minimum inhibitory concentration (MIC) in assay [7] of 128 µg/mL (≈ 291 µM). Besides, the IC50 in assay [8] stood at 11.9 µM; in [9], 4.4 µM; in assay [10], 18.9 µM; in [11] it was 17.9 µM.

Consider `COc1cccc2nc3c(OC/C=C(\C)CCC=C(C)C)cccc3nc12`, for which the minimum inhibitory concentration (MIC) was 128 µg/mL (≈ 353 µM) in assay [1]; over 128 µg/mL in [2]; over 128 µg/mL in assay [3]; 128 µg/mL (≈ 353 µM) in assay [4]; over 128 µg/mL in [5]; 128 µg/mL (≈ 353 µM) in assay [6]. The same compound registered an MIC in assay [7] of 128 µg/mL (≈ 353 µM). The IC50 in assay [8] is 52.7 µM; in assay [9], over 100 µM; in assay [10], 21.9 µM; in [11], 30.4 µM.

Consider `CC(C)=CCC/C(C)=C/COc1cccc2nc3c(O)cccc3nc12`, for which the MIC was 128 µg/mL (≈ 367 µM) in assay [1]; over 128 µg/mL in assay [2]; over 128 µg/mL in assay [3]; 64 µg/mL (≈ 184 µM) in assay [4]; over 128 µg/mL in assay [5]; 128 µg/mL (≈ 367 µM) in assay [6]. Also, it took 128 µg/mL (≈ 367 µM) to inhibit growth in assay [7] (MIC). Moreover, the IC50 in [8] came out at 22.3 µM; in assay [9], 68.9 µM; in [10], 16.8 µM; in [11] it was 10.2 µM.

Consider `CC1(C)S[C@@H]2[C@H](NC(=O)[C@H](N)c3ccccc3)C(=O)N2[C@H]1C(=O)O` [AMPICILLIN], for which the MIC in assay [1] was 2 µg/mL (≈ 5.72 µM); in [2], over 128 µg/mL; in assay [3], 2 µg/mL (≈ 5.72 µM); in assay [4] it was 128 µg/mL (≈ 366 µM); in [5], over 128 µg/mL; in assay [6], 0.5 µg/mL (≈ 1.43 µM).

For `C=C1CCCC(C)(C)C1CC[C@]1(C)c2c(O)cc3c(c2O[C@@H]1C)C(=O)C=C(OC)C3=O` (some centres undefined), the MIC was 32 µg/mL (≈ 75.4 µM) in [1]; over 128 µg/mL in [2]; over 128 µg/mL in assay [3]; 128 µg/mL (≈ 302 µM) in [4]; over 128 µg/mL in [5]; 64 µg/mL (≈ 151 µM) in assay [6]. In addition, the MIC in [7] turned out to be 128 µg/mL (≈ 302 µM). Also, the IC50 in assay [8] was 18.5 µM; in [9], 18.8 µM; in [10], 18.7 µM; in assay [11] it was 27.9 µM.

With `C=C1CCCC(C)(C)C1CC[C@]1(C)c2c(O)cc3c(c2O[C@@H]1CO)C(=O)C=C(OC)C3=O` (some centres undefined), the MIC in assay [1] is 8 µg/mL (≈ 18.2 µM); in assay [2], over 128 µg/mL; in [3], over 128 µg/mL; in assay [4], 128 µg/mL (≈ 291 µM); in assay [5] it was over 128 µg/mL; in assay [6], 8 µg/mL (≈ 18.2 µM). In assay [7], this compound showed an MIC of 128 µg/mL (≈ 291 µM). Also, the IC50 in [8] stood at 15.5 µM; in assay [9], 8.8 µM; in [10], 14.8 µM; in assay [11], 18.3 µM.

In the case of `C=C1CCCC(C)(C)C1CC[C@@]1(C)c2c(O)cc3c(c2O[C@@H]1C)C(=O)C=C(OC)C3=O` (some centres undefined), the MIC in [1] was 64 µg/mL (≈ 151 µM); in [2], over 128 µg/mL; in assay [3], over 128 µg/mL; in assay [4], 128 µg/mL (≈ 302 µM); in [5] it was over 128 µg/mL; in [6], 8 µg/mL (≈ 18.8 µM). In addition, inhibition of growth in assay [7] (MIC) required 128 µg/mL (≈ 302 µM). Further, the IC50 was 17.5 µM in assay [8], 3.7 µM in assay [9], 12.9 µM in [10] and 26.7 µM in assay [11].

On to `NC[C@H]1O[C@H](O[C@H]2[C@H](O)[C@@H](O[C@H]3O[C@H](CO)[C@@H](O)[C@H](N)[C@H]3O)[C@H](N)C[C@@H]2N)[C@H](O)[C@@H](O)[C@@H]1O` [KANAMYCIN], for which the MIC in assay [1] was 128 µg/mL (≈ 264 µM); in [2], 0.5 µg/mL (≈ 1.03 µM); in assay [3] it was 0.5 µg/mL (≈ 1.03 µM); in assay [4] it was 0.5 µg/mL (≈ 1.03 µM); in [5], 4 µg/mL (≈ 8.26 µM); in [6], 0.5 µg/mL (≈ 1.03 µM). Also, the MIC in assay [7] worked out at 0.5 µg/mL (≈ 1.03 µM).
